Key:
Assay type in all cases: tissue-based
[1] = molecular target: Calcium-activated potassium channel subunit alpha-1 (Rattus norvegicus) (UniProt Q62976); experiment: (§1) Activation of BK channel in Wistar rat thoracic aorta assessed as relaxation of KCl-induced contraction
Outline: (§2)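 Endothelium-denuded aortic rings in Tyrode at 37 °C, gassed 95% O2/5% CO2. Denudation was confirmed by under 10% acetylcholine relaxation of KCl 20 mM tone. Rings were precontracted with KCl 20 mM, then given cumulative 3-fold increasing concentrations from 10 nM (DMSO stock, diluted in Tyrode). Efficacy was maximal relaxation as % of KCl tone; pIC50 was derived only when efficacy was ≥55%. 5-10 experiments.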

[2] = molecular target: Calcium-activated potassium channel subunit alpha-1 (Rattus norvegicus, UniProt Q62976); experiment: as §1; outline: as §2
[3] = molecular target: Calcium-activated potassium channel subunit alpha-1 (Rattus norvegicus) (UniProt Q62976); experiment: Activation of BK channel in Wistar rat thoracic aorta assessed as relaxation of KCl-induced contraction in presence of potassium channel blocker TEAC
Outline: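 Endothelium-denuded aortic rings in gassed Tyrode at 37 °C, incubated with tetraethylammonium chloride 10 mM for 20 min before KCl 20 mM precontraction. Cumulative 3-fold increasing concentrations from 10 nM were added at the plateau. Relaxation was expressed as % of KCl tone, with pIC50 as the negative log molar concentration halving the tone. 5-10 experiments.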

Sequence of Calcium-activated potassium channel subunit alpha-1 (Q62976 whole entry): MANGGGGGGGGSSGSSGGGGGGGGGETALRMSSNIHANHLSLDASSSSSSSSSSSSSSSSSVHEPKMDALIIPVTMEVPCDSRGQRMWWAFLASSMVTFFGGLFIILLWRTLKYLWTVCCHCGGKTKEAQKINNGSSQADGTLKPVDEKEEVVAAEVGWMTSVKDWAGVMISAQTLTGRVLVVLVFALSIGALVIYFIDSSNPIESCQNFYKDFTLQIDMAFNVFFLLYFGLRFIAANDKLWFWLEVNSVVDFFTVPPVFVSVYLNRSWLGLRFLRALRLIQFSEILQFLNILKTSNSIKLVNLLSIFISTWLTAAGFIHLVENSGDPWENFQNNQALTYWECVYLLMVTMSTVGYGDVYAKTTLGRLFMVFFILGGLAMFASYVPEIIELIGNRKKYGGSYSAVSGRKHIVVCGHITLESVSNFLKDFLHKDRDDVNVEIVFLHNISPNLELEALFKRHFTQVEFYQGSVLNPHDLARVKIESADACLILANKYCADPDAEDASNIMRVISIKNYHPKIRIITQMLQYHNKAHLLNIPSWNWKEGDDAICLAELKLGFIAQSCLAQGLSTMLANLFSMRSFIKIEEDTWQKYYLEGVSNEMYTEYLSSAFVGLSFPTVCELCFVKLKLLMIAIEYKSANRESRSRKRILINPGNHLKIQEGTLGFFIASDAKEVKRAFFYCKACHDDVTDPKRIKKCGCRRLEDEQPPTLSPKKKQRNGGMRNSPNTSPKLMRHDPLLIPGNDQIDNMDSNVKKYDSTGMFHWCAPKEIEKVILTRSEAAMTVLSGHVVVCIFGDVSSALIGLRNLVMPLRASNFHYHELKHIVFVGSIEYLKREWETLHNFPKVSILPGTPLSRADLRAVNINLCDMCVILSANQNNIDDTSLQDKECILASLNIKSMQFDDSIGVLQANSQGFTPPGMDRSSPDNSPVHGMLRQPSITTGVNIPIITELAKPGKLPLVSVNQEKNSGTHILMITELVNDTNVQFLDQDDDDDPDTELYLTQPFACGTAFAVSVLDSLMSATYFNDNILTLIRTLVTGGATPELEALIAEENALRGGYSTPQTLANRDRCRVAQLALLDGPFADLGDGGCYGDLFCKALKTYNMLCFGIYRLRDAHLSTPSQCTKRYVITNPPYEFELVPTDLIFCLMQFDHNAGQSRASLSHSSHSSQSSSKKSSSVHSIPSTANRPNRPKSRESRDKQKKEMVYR
Sequence of Calcium-activated potassium channel subunit alpha-1 (Rattus norvegicus) (Q62976 whole entry): as above

SMILES | Emax [1] [%] | IC50 [2] [µM] | Emax [3] [%]
Cc1c(C(=O)Nc2ccccc2O)nnn1Cc1ccccc1F | 35 | – | –
Cc1c(C(=O)Nc2ccccc2O)nnn1Cc1ccccc1O | 81 | 20.4 | –
Cc1c(C(=O)NCc2ccccc2O)nnn1Cc1ccccc1F | 24 | – | –
Cc1c(C(=O)Nc2ccccc2)nnn1Cc1ccccc1O | 89 | 17.8 | 37
Cc1c(C(=O)NCc2ccccc2O)nnn1Cc1ccccc1O | 76 | 21.9 | –
Cc1c(C(=O)NCc2ccccc2O)nnn1Cc1ccccc1Cl | 49 | – | –
Cc1c(C(=O)Nc2ccc(Cl)cc2)nnn1Cc1ccccc1O | 53 | – | –
O=c1[nH]c2cc(C(F)(F)F)ccc2n1-c1cc(C(F)(F)F)ccc1O | 94 | 5.13 | –
Cc1c(C(=O)NCc2ccccc2)nnn1Cc1ccccc1O | 48 | – | –
Cc1c(C(=O)NCc2ccccc2Cl)nnn1Cc1ccccc1O | 51 | – | –
Cc1c(C(=O)Nc2ccccc2O)nnn1Cc1ccccc1Cl | 52 | – | –

— ChEMBL document CHEMBL1154477, “1,2,3-Triazol-carboxanilides and 1,2,3-triazol-(N-benzyl)-carboxamides as BK-potassium channel activators. XII” (Eur J Med Chem, 2008)
